Measurements taken from paper PMC10782576 (ACS infectious diseases, 2019).
“Also recorded” adds a separate entry of the source. Read-outs that look alike come from different tables or passages of the source.

How the values were obtained:
Trichomonas vaginalis = test: imaging-based T. vaginalis viability assay; format: cell-based; conditions: for EC50: Trichomonas vaginalis; for effect of oxygen level on antitrichomonal activity: aerobic, microaerophilic and anaerobic atmospheres compared; for extent of elimination of trichomonads: strict anaerobic atmosphere; for EC50 T. vaginalis: imaging assay, 17 h incubation, microaerophilic unless specified
[1] = tested on: Ect1/E6E7 normal-type human ectocervical cells; test: mammalian cell cytotoxicity counter screen, Ect1/E6E7; format: cell-based; conditions: for Selectivity Index SIEct1: (EC50 for Ect1 cells)/(EC50 for T. vaginalis); for EC50: read-out: EC50 Ect1 Normal Cervical, Ect1/E6E7 cytotoxicity
[2] = tested on: Lactobacillus acidophilus; test: Lactobacillus acidophilus viability assay; format: cell-based; conditions: for effect on growth and viability of L. acidophilus: anaerobic conditions, at the concentrations tested (Figure 8); for EC50: read-out: EC50 L. acidophilus, anaerobic, 18 h
Outline: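 Bacteria from MRS agar colonies were suspended in MRS broth, vortexed and dispensed into 96-well plates. Test compound was added in DMSO (0.5% final). Baseline OD 600 nm was read, then plates were incubated 18 h at 37 °C under anaerobic conditions (GasPak EZ Anaerobe sachets). OD 600 nm was read again to determine change from baseline.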

[3] = tested on: NIH/3T3 mouse fibroblast cells; test: mammalian cell cytotoxicity counter screen, NIH/3T3; format: cell-based; conditions: read-out: EC50 3T3 Mouse Fibroblast; NIH/3T3 cytotoxicity
Outline: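 NIH/3T3 mouse fibroblasts were maintained in DMEM with 5% FetalClone III. Viability was read by MTT or by a Calcein AM/Hoechst 33342 live-cell-area imaging assay. For imaging, a DMSO stock (40 μM Calcein AM, 160 μM Hoechst) was diluted 1:5 in PBS and added. After 30 min, Hoechst-stained nuclei were imaged and cells were scored live or dead by green fluorescence.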

T. vaginalis infection = conditions: after a single course of treatment; cited from earlier work
[4] = 17 h, read-out: EC50 T. vaginalis

Compound	effect of oxygen level on antitrichomonal activity (Trichomonas vaginalis)	EC50 [2]	EC50 [3]	EC50 [1]	further results
COC1=CC(=O)c2c(O)c3c(c(O)c2C1=O)CC(C)(O)OC3 (stereo not drawn) [compound 1, fusarubin]	decreased as oxygen was introduced				EC50 (Trichomonas vaginalis; [4]): 2.5 µM; extent of elimination of trichomonads (Trichomonas vaginalis): partial elimination; Selectivity Index SIEct1 [1]: 30
COC1=CC(=O)c2c(O)c(C)c(CC(C)=O)c(O)c2C1=O [compound 2, javanicin]					EC50 (Trichomonas vaginalis; [4]): 1.3 µM; Selectivity Index SIEct1 [1]: 3.1
COC1=CC(=O)c2c(O)ccc(O)c2C1=O [compound 9, 2-Methoxynaphthazarin]	decreased as oxygen was introduced				extent of elimination of trichomonads (Trichomonas vaginalis): complete elimination
O=C1C(O)=C([C@H]2CC[C@H](c3ccc(Cl)cc3)CC2)C(=O)c2ccccc21 [compound 37, atovaquone, reference compound]					Selectivity Index SIEct1 [1]: < 0.1
COC(=O)[C@@]12Oc3cc4c(c(O)c3C(=O)C1=C(O)CC[C@@H]2O)[C@@H]1C=C[C@@]2(C4)C(=O)c3cc(C)cc(O)c3C(O)=C2C1=O [compound 46, xanthoquinodin A1]	maintained consistent potency				EC50 (Trichomonas vaginalis; read-out: average EC50 against T. vaginalis): 3 µM; effect on growth and viability of L. acidophilus [2]: near equipotent activity against T. vaginalis and L. acidophilus; also recorded: significant inhibition; Selectivity Index SIEct1 [1]: ~ 20
C/C=C/[C@@H]1C=C[C@@H]2C[C@H](C)CC[C@H]2[C@]1(C)/C(O)=C1/C(=O)[C@@H](CO)N(C)C1=O [compound 49, 5’-epiequisetin]					EC50 T. vaginalis (Trichomonas vaginalis): Inactive
C/C=C/[C@@H]1C=C[C@@H]2C[C@H](C)CC[C@H]2[C@]1(C)/C(O)=C1/C(=O)N[C@@H](CO)C1=O [compound 50, trichosetin]		> 50 µM	30 µM	34 µM	
CC1=C[C@H]2C[C@@H](C)CC[C@@H]2[C@@](C)(/C(O)=C2\C(=O)[C@H](CO)N(C)C2=O)[C@H]1/C=C/C=C/C[C@@H](C)O [compound 52, 5’-epipyrrolocin A]					EC50 T. vaginalis (Trichomonas vaginalis): Inactive
C/C=C/C=C/C1C(C)=CC2CC(C)CCC2C1(C)/C(O)=C1\C(=O)NC(CO)C1=O (stereo not drawn) [compound 53, beauversetin]	no statistically significant change in EC50 value	> 50 µM	35 µM	35 µM	effect on growth and viability of L. acidophilus [2]: no effect
C/C=C/C=C/[C@H]1C(C)=C[C@H]2C[C@@H](C)CC[C@@H]2[C@@]1(C)/C(O)=C1/C(=O)N[C@@H](CO)C1=O [compound 54, 5’-epibeauversetin]					EC50 T. vaginalis (Trichomonas vaginalis): Inactive
C/C=C/C=C/[C@H]1C(C)=C[C@H]2C[C@@H](C)CC[C@@H]2[C@@]1(C)/C(O)=C1\C(=O)[C@H](CO)N(C)C1=O [compound 56, 5’-epiphomasetin]					EC50 T. vaginalis (Trichomonas vaginalis): Inactive
Cc1ncc([N+](=O)[O-])n1CCO [metronidazole, reference compound]	maintained consistent potency				effect on growth and viability of L. acidophilus [2]: no inhibition; patients cleared of the infection (T. vaginalis infection): > 90%
CCS(=O)(=O)CCn1c([N+](=O)[O-])cnc1C [tinidazole]					patients cleared of the infection (T. vaginalis infection): > 90%
equisetin [compound 48]		> 50 µM	100 µM	35 µM	toxicity to / inhibition of L. acidophilus ([2]; at concentrations up to 50 μM): non-toxic
phomasetin [compound 55]		> 50 µM	10 µM	7 µM	
pyrrolocin A [compound 51]		> 50 µM	6 µM	10 µM	
